“Also recorded” adds a separate entry of the source. Where two headings read alike, the source gives them in different places.
Tests used:
calmodulin-Sepharose = assay: CaM-Sepharose pulldown of Myc-tagged proteins expressed in COS-7 cells; type: binding; details: for CaM-Sepharose pulldown, calcium-replete: 5mM CaCl2; for CaM-Sepharose pulldown, calcium-replete / CaM-Sepharose pulldown, calcium-poor: TX-buffer pH 6.9, overnight at 4°C, anti-Myc western blot; for calcium dependence of CaM binding / overall CaM binding: 5mM CaCl2 or 5mM EGTA, summary in Discussion; for CaM-Sepharose pulldown, calcium-poor: 5mM EGTA
Summary of the method: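 Myc-tagged mouse constructs (from brain cDNA) were expressed in COS-7 cells, grown in DMEM/10% FBS at 37°C and transfected at 80% confluency with 3 μg plasmid. After 48 h, cells were lysed 30 min at 4°C in TX-buffer (50 mM Tris-HCl pH 6.9, 0.5% Triton X-100, protease inhibitors). Cleared lysate was incubated overnight at 4°C with CaM-Sepharose, then washed 3× and detected by SDS-PAGE/anti-Myc (9E10) western blot with ECL.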

[1] = test system: calmodulin-like 4 (Calml4); assay: Yeast two-hybrid; type: binding, mouse; details: LexA and VP16 fusions, lacZ reporter, X-gal
Summary of the method: (§1)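 Mouse coding sequences (from brain cDNA) were cloned as galactose-inducible LexA and VP16 fusions and co-transformed into S260 yeast, selected on glucose Trp−/Ura− plates. Colonies on filters were switched to galactose for induction, then assayed for lacZ with X-gal. Autoactivation was checked against LexA/VP16 control vectors. Blue within 1 h was scored positive; blue at 2–4 h was scored weak.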

[2] = cited from earlier work
centrin 2 (Cetn2) = assay: Yeast two-hybrid; type: binding, mouse; details: LexA and VP16 fusions, lacZ reporter, X-gal
Summary of the method: as §1

calneuron 1 (Caln1) = assay: Yeast two-hybrid; type: binding, mouse; details: LexA and VP16 fusions, lacZ reporter, X-gal
Summary of the method: as §1

calcineurin B (CnB) = assay: Yeast two-hybrid; type: binding, mouse; details: LexA and VP16 fusions, lacZ reporter, X-gal
Summary of the method: as §1

CaM = details: ref Putkey et al., 2008; cited from earlier work

| Substance | CaM-Sepharose pulldown, calcium-replete (calmodulin-Sepharose) | calcium dependence of CaM binding / overall CaM binding (calmodulin-Sepharose) | CaM-Sepharose pulldown, calcium-poor (calmodulin-Sepharose) | interaction with Calml4 in Y2H [1] | structure in solution ([2]; ref Cui et al., 2003, Ran et al.) | interaction with Cetn2 in Y2H (centrin 2 (Cetn2)) | interaction with Caln1 in Y2H (calneuron 1 (Caln1)) | interaction with CnB in Y2H (calcineurin B (CnB)) | role of acidic region (EEFDIDMDAPETE) in CaM binding (CaM) | structure in solution ([2]; NMR and circular dichroism, ref Dickerson, 2004, Dickerson et al., 2006, Kleerekoper and Putkey, 2009) |
| --- | --- | --- | --- | --- | --- | --- | --- | --- | --- | --- |
| neurogranin: calpacitin IQ motif protein, 78 amino acids | associate weakly in high calcium | strong CaM binder | bind to CaM-Sepharose in calcium-poor (Eg) conditions; also recorded: bind CaM in low calcium conditions | no binding was detected | disordered in solution | no binding was detected | no binding was detected | no binding was detected | – | – |
| PEP-19: calmodulin binding IQ motif protein, 62 amino acids | associate weakly in high calcium; also recorded: interacted weakly or not at all with CaM-Sepharose under calcium-replete conditions | binds preferentially to calcium-free CaM | bind to CaM-Sepharose in calcium-poor (Eg) conditions; also recorded: bind CaM in low calcium conditions | no binding was detected | – | no binding was detected | no binding was detected | no binding was detected | dispensable for CaM binding | disordered in solution although it has a propensity to helix formation |

Reference: publication PMC3371134 (Journal of Neurochemistry, 2012)
